Article PMC3846926 (Neuropharmacology, 2010)
Entries after “also recorded” stand apart in the source; their conditions may differ. Blank lines part the entries; values can stand above or below the compound they belong to.

How the values were obtained:
[1] = tested on: ASIC currents in cultured hippocampal neurons; assay: ASIC currents in primary cultured hippocampal neurons, whole-cell voltage clamp; assay type: cell-based, mouse; details: for Inhibition (potency), grade in words: diarylamidines of Table 1, cultured hippocampal neurons; for effect on rates of desensitization of ASIC currents: sub-maximal concentrations
[2] = tested on: ASIC current; details: Wu et al., 2004, cited from earlier work
[3] = tested on: ENaC channels expressed in oocytes; assay: ENaC current in Xenopus oocytes, two-electrode voltage clamp; assay type: cell-based; details: 100 µM; for effect on ENaC activities: oocytes; for relative current of ENaC with compound: relative to control without diarylamidine, holding -70 mV
How it was run: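 Defolliculated (collagenase, 60–120 min) stage V–VI Xenopus laevis oocytes were injected with 1 ng ENaC α/β/γ cRNA and kept 3 days at 19 °C in low-Na+ ringer. Two-electrode voltage clamp at −70 mV, 22–26 °C, in ringer pH 7.4. Amiloride superfusion was replaced by amiloride-free solution, then test compound (100 µM) was applied without amiloride. Amiloride-sensitive current recorded at 1 kHz.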

[4] = target: T1, ASIC1a (Rattus norvegicus, UniProt P55926); assay: ASIC1a currents in oocytes; assay type: cell-based; details: 100 µM
T1 sequence (P55926 1-526): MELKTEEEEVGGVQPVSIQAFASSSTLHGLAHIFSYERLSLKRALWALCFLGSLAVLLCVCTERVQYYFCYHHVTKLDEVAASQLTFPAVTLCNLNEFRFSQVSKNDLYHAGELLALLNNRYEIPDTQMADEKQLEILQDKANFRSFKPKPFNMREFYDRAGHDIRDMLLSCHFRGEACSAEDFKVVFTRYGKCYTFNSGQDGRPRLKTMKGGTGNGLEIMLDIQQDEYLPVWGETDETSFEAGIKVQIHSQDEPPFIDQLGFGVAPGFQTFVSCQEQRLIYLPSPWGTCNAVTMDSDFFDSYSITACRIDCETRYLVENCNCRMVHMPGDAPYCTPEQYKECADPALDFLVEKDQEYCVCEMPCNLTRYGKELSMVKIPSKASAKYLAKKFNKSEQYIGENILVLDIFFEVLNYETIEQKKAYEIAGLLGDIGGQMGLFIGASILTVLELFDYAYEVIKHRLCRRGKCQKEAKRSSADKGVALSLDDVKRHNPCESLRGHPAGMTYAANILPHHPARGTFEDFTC

[5] = target: T2, homomeric ASIC2a (Rattus norvegicus, UniProt Q62962); assay: ASIC2a current in transfected CHO cells, patch clamp; assay type: cell-based; details: pH 5, read-out: inhibition of ASIC2a current
T2 sequence (Q62962 1-512): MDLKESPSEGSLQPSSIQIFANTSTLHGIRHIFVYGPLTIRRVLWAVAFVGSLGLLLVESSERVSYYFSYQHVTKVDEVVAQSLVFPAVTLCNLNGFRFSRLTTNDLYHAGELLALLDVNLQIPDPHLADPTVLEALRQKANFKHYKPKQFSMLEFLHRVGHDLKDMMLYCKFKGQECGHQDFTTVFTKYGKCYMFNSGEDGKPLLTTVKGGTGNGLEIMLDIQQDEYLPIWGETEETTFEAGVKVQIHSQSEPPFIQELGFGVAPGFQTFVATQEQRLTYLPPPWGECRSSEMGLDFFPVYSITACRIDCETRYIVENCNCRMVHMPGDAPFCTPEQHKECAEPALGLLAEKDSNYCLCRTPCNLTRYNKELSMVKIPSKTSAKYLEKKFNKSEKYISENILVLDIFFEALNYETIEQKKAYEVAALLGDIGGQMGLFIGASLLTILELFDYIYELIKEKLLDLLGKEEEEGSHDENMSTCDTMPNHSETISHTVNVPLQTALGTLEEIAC
How it was run: (§1)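 CHO cells in F12 with 10% fetal bovine serum, cotransfected at ~50% confluence with the individual ASIC subunit cDNA (1.8 µg) plus GFP DNA (0.2 µg) per dish. GFP-positive cells whole-cell patch-clamped 48–72 h after plating, held at −60 mV. Activating pH: 6.0 (ASIC1a, 1b), 5.0 (ASIC2a), 6.5 (ASIC3). Test compound perfused 2 min. Currents normalized to control; IC50 from logistic fit; mean ± S.E.M.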

[6] = target: T3, homomeric ASIC1a (Rattus norvegicus, UniProt P55926); assay: ASIC1a current in transfected CHO cells, patch clamp; assay type: cell-based
T3 sequence (P55926 1-526): T1 sequence (P55926 1-526)
How it was run: as §1

[7] = tested on: cultured hippocampal neurons; assay type: cell-based, mouse; details: 10 µM, current clamp
[8] = target: T4, homomeric ASIC3 (Rattus norvegicus, UniProt O35240); assay: ASIC3 current in transfected CHO cells, patch clamp; assay type: cell-based; details: pH 6.5, read-out: inhibition of ASIC3 current
T4 sequence (O35240 1-533): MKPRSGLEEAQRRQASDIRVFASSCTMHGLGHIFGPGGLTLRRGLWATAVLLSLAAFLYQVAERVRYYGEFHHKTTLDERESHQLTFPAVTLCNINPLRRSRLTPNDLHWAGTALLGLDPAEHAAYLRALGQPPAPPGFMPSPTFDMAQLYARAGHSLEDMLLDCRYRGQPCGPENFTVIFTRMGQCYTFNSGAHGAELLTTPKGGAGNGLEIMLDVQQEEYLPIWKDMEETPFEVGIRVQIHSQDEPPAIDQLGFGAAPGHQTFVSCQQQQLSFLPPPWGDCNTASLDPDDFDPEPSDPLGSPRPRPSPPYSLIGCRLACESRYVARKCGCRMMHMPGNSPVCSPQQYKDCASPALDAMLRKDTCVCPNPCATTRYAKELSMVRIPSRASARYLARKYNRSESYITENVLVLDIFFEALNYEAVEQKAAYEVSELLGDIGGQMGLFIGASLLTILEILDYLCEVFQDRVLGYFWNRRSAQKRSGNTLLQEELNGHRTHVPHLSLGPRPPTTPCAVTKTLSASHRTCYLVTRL
How it was run: as §1

[9] = target: T5, homomeric ASIC1b (Rattus norvegicus, UniProt P55926); assay: ASIC1b current in transfected CHO cells, patch clamp; assay type: cell-based; details: pH 6, read-out: inhibition of ASIC1b current
T5 sequence (P55926 1-559 isoform P55926-3): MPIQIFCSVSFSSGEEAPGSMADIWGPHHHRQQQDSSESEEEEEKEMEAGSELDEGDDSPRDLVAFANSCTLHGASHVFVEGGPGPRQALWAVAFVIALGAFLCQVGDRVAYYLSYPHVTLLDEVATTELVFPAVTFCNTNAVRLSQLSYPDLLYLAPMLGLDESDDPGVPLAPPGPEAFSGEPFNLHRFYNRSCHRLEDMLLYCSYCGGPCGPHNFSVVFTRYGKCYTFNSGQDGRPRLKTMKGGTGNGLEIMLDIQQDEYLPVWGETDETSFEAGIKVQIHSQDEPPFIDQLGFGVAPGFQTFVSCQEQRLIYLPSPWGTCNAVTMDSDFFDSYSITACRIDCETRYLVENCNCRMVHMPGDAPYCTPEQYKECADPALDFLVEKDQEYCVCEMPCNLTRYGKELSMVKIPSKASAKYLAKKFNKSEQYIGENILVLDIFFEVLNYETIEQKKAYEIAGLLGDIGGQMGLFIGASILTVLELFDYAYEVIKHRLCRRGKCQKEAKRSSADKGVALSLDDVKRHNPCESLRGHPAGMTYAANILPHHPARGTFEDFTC
How it was run: as §1

[10] = tested on: ENaC; details: read-out: IC50 on ENaC; very weak inhibition; ref Ugawa et al., 2007; cited from earlier work
[11] = 200 µM, cultured hippocampal neurons

Structure (SMILES): N=C(N)NC(=O)c1nc(Cl)c(N)nc1N [Amiloride]
effect on desensitization of ASIC current ([1]; amiloride 80 µM co-applied with pH 5.8): did not accelerate; also recorded: little effect | desensitization time constant of ASIC currents ([1]; amiloride 80 µM co-applied with pH 5.8, control 0.83 ± 0.15 s): 0.72 ± 0.14 s | IC50 ([2]; read-out: IC50 on ASIC current, ref Waldmann et al., 1997): 10 to 20 µM | concentration required to completely block the neuronal ASIC currents ([2]; ref Baron et al., 2002): 200 to 500 µM

Structure (SMILES): CC1(C)[C@@H](OC(=O)CCC(=O)O)CC[C@]2(C)[C@H]3C(=O)C=C4[C@@H]5C[C@@](C)(C(=O)O)CC[C@]5(C)CC[C@@]4(C)[C@]3(C)CC[C@@H]12 [Carbenoxolone]
effect on ASIC currents [1, 11]: failed to inhibit; also recorded: did not inhibit

block of ASIC1a currents in oocytes [4]: almost completely
Structure (SMILES): N=C(N)c1ccc(-c2cc3ccc(C(=N)N)cc3[nH]2)cc1 [DAPI, 4′,6-diamidino-2-phenylindole]
effect on ENaC activities [3]: did not inhibit; also recorded: ineffective | relative current of ENaC with compound [3]: 0.98 ± 0.04 | Inhibition (potency), grade in words [1]: Strong inhibition | effect on rates of desensitization of ASIC currents [1]: did not have marked effects

inhibition at 3 µM [5]: 51 ± 6.1% | IC50 [6]: ~3 µM | inhibition at 3 µM ([6]; CHO, pH 6, read-out: inhibition of ASIC1a current): 39 ± 3.8% | block of ASIC1a currents in oocytes [4]: almost completely | inhibition at 3 µM [8]: 74 ± 0.6% | inhibition at 3 µM [9]: 92 ± 0.5%
Structure (SMILES): N=C(N)c1ccc(/N=N/Nc2ccc(C(=N)N)cc2)cc1 [Diminazene]
effect on ENaC activities [3]: did not inhibit; also recorded: ineffective | relative current of ENaC with compound [3]: 1.11 ± 0.05 | effect on low pH-induced depolarization and excitation [7]: dramatically attenuated; also recorded: markedly attenuated | desensitization time constant of ASIC currents ([1]; 1 µM by perfusion, control 1.7 ± 0.2 s): 0.4 ± 0.1 s | Inhibition (potency), grade in words [1]: Strong inhibition | desensitization time constant of ASIC currents ([1]; diminazene 3 µM co-applied with pH 5.8, control 1.6 ± 0.3 s): 0.4 ± 0.1 s

IC50 [1]: 1.5 µM
Structure (SMILES): N=C(N)c1ccc(/C=C/c2ccc(C(=N)N)cc2O)cc1 [Hydroxystilbamidine]
effect on ENaC activities ([3]; listed as HSB): did not inhibit | relative current of ENaC with compound [3]: 1.02 ± 0.04 | Inhibition (potency), grade in words [1]: Strong inhibition | effect on rates of desensitization of ASIC currents [1]: did not have marked effects

Structure (SMILES): O=C(Nc1cccc(C2=NCCN2)c1)Nc1cccc(C2=NCCN2)c1 [Imidocarb]
inhibition of ASIC currents [1, 11]: Inhibit 42 ± 7% at 200 µM

Structure (SMILES): N=C(N)c1ccc2cc(OC(=O)c3ccc(N=C(N)N)cc3)ccc2c1 [Nafamostat]
IC50 [10]: ~1000 µM

Structure (SMILES): Cn1cc(NC(=O)c2cc(NC(=O)CN=C(N)N)cn2C)cc1C(=O)NCCC(=N)N [Netropsin]
effect on ASIC currents ([1]; 100 µM, cultured hippocampal neurons): did not inhibit | effect on ASIC currents ([1]; concentration not given): without effect; also recorded: failed to inhibit

block of ASIC1a currents in oocytes [4]: 77%
Structure (SMILES): N=C(N)c1ccc(OCCCCCOc2ccc(C(=N)N)cc2)cc1 [Pentamidine]
effect on ENaC activities [3]: did not inhibit; also recorded: ineffective | relative current of ENaC with compound [3]: 1.02 ± 0.03 | Inhibition (potency), grade in words [1]: Inhibition | effect on rates of desensitization of ASIC currents [1]: did not have marked effects

Structure (SMILES): Cc1ccc(C(=O)Nc2ccc(S(=O)(=O)O)c3cc(S(=O)(=O)O)cc(S(=O)(=O)O)c23)cc1NC(=O)c1cccc(NC(=O)Nc2cccc(C(=O)Nc3cc(C(=O)Nc4ccc(S(=O)(=O)O)c5cc(S(=O)(=O)O)cc(S(=O)(=O)O)c45)ccc3C)c2)c1 [suramin]
effect on ASIC currents ([1]; 500 µM, cultured hippocampal neurons): failed to inhibit
